HKDC1 inh: blocks human hexokinase HKDC1 activity; hit rate 0.16% among 340,000; inhibition, % at 20 µM; recombinant HKDC1, G6PDH/diaphorase resazurin coupled fluorescence; Q2TB90;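 active means inhibition above about 35% when tested at 20 µM, limit read from the data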
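Test system: Recombinant HKDC1 (HK5) hexokinase enzyme, produced in-house | Input: HKDC1 at 5 µg/mL | Buffer or medium: Tris pH 8.0 buffer with MgCl2, Tween-20, BSA, BME | Schedule: 90 min reaction incubation at room temperature, dark | Technique: Resazurin-to-resorufin fluorescence via G6PDH and diaphorase coupling, 525/613 nm | Controls: DMSO wells with and without enzyme mix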
SUMO1-SIM PPI: modulators of human SUMO1-mediated protein-protein interactions | hit rate 0.33% among 360,000 | P63165 | inhibition, % at 20 µM | SUMO1 binding to a labelled peptide, TR-FRET, 1 h | AID 602429; in the data active means inhibition above about 37%
DNMT1 block: blocks human DNA methyltransferase DNMT1 | inhibition (reported as % activation of signal), % at 10 µM | P26358 | hit rate 0.83% among 360,000 | DNMT1 molecular beacon, Hinp1I cleavage, fluorescence; in the data active means inhibition above about 50%
Target sequence (P26358 504-1616 limits assumed): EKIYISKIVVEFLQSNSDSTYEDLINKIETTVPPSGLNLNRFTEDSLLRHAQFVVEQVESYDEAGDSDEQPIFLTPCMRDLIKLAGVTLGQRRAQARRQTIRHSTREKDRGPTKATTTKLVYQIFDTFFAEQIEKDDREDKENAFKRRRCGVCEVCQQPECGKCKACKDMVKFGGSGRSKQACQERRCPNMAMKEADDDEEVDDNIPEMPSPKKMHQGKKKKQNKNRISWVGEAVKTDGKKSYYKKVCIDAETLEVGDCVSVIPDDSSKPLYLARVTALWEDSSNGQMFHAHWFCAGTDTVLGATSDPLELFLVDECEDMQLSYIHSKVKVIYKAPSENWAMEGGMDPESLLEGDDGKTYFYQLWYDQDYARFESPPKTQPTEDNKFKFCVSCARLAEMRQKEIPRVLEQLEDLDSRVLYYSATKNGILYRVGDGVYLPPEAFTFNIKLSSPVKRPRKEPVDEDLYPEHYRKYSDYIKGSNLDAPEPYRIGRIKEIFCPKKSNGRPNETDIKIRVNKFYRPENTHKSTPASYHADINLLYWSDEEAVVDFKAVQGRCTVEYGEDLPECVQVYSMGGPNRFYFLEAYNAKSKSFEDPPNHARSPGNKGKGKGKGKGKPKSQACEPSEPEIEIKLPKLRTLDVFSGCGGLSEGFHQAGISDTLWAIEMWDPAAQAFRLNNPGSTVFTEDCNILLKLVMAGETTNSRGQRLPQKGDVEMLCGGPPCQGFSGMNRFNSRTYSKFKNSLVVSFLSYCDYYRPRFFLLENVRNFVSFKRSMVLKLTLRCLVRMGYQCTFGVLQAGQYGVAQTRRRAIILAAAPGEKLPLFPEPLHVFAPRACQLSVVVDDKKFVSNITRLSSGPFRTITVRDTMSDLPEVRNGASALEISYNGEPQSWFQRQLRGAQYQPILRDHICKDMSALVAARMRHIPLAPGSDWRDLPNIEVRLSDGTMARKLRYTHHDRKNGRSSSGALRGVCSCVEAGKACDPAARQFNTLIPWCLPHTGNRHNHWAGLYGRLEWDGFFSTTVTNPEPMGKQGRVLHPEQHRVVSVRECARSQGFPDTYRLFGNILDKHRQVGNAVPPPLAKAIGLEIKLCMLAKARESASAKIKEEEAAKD
STEP inh: STEP (human) phosphatase inhibition. P54829. recombinant STEP, OMFP fluorogenic substrate, fluorescence. inhibition, % at 20 µM. hit rate 0.25% among 360,000. AID 588621;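 active means inhibition at 20 µM, scaled per plate between control wells, above about 37%, limit read from the data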
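Material: STEP (striatal-enriched tyrosine phosphatase) enzyme, cell-free | Medium: 50 mM Bis-Tris pH 6.0 with 2.5 mM DTT and 0.005% Tween 20 | Read-out: Percent inhibition scaled to no-enzyme and uninhibited-enzyme controls, plate-pattern corrected | Signal: Fluorescence read at 480 nm ex / 540 nm em | Times: 20 min reaction, room temperature, in the dark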
Scp1 inh: inhibitors of human Scp-1 phosphatase | Q9GZU7 | Recombinant Scp1, phosphopeptide, malachite green phosphate absorbance | inhibition, % at 20 µM | hit rate 0.88% among 340,000 | AID 493091;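 active means inhibition above about 50% at 20 µM, limit read from the data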
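Test system: SCP-1 phosphatase catalytic domain, residues 76-261; measured by: colorimetric phosphate reagent with accelerator and stabiliser, absorbance at 630 nm; timing: enzyme reaction 45 min at room temperature, colour 5 min, stabilisation 30 min; also added: Phosphorylated 17-residue peptide substrate; compound dosing: one concentration, 20 µM, with 1.0% DMSO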
LMPTP inh: LMPTP (human) inhibition; P24666; recombinant LMPTP-A, OMFP fluorogenic substrate, fluorescence intensity; inhibition, % at 20 µM; hit rate 0.22% among 360,000; AID 651560;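 active means compounds that cut the enzyme signal by at least half of the control window in the single-dose screen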
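Material: LMPTP-A; amount: 0.625 nM enzyme; doses: single 20 µM dose; times: reaction 50 min, room temperature, dark; technique: fluorescence intensity of OMFP turnover product; benchmarks: no-enzyme and uninhibited controls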
Scp1 confirm: Scp-1 (human) inhibition, single-dose confirmed | shares compounds with Scp1 inh | recombinant SCP-1 catalytic domain, phosphate release, malachite green absorbance | inhibition, % at 20 µM | hit rate 61% among 2,500
MG interference: interferes with malachite green readout, flagging false Scp-1 hits; shares compounds with Scp1 inh; Colorimetric interference counterscreen, malachite green absorbance 630 nm; apparent inhibition (interference), % at 20 µM; 2,500 tested, under 10 active; AID 540313;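 further: compounds added after enzyme reaction finished so only phosphate colour detection is probed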
Scp1 DSF: Scp-1 (human) binding by thermal shift; thermal shift relative to vanadate control, % at 40 µM; hit rate 25% among 1,500; shares compounds with Scp1 inh; Recombinant SCP1, Sypro Orange thermal shift Tm;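 active means substances whose mean melting-temperature shift, as a percentage of the reference inhibitor's shift, reaches about 5.3%, limit read from the data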
Large screens that a line does not name were inactive (follow-up assays come after a bar, where shown). Sampled rows, rich in hits. Any-hit rate of the full collection: about 1.8%.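 How the source made its calls, unless noted: active means inhibition of at least 30% at 20 µM; inactive means the rest.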

Cc1ccc(NS(=O)(=O)c2cc(NC(=O)C(C)Oc3ccccc3)ccc2C)c(C)c1 (centres undefined)	none
CN(c1ccccc1)S(=O)(=O)c1cccc(C(=O)NCC(c2cccs2)N2CCOCC2)c1 (centres undefined)	none (no result: HKDC1 inh, Scp1 inh)
CCCCCc1ccnc(CC(=O)c2ccc(OC)cc2)c1	Scp1 inh 94 | Scp1 confirm inactive | MG interference inactive
CC(C)(C)c1ccc(C(=O)N/C(=C\c2ccco2)C(=O)O)cc1	none
COc1cccc(OC)c1Nc1nc(C)nc2c1nnn2Cc1ccccc1Cl	none
Cc1ccc(CSc2nnc(-c3ccco3)o2)cc1	none
Cc1nn(C)c(C)c1N1C(=O)c2cccc3c(Br)ccc(c23)C1=O	none
CCN(CC)C(C)C(=O)NCC1(c2ccccc2)CCOCC1 (centres undefined)	none
O=C(NCc1ccc2c(c1)OCO2)c1cc(-n2cnnc2)ccc1Cl	Scp1 inh 85 | Scp1 confirm inactive | MG interference inactive
Cc1ccc(S(=O)(=O)N(C)C[C@@H]2OCc3cnnn3CCCC(=O)N([C@H](C)CO)C[C@H]2C)cc1	none (no result: HKDC1 inh, Scp1 inh)
O=C(C1CCN(S(=O)(=O)c2cccs2)CC1)N1CCCCC1	none
CCCNC(=O)C1(C)CCCN(Cc2ccccc2F)C1 (centres undefined)	none (no result: HKDC1 inh, Scp1 inh)
O=C(Nc1cccc(-c2nc3ncccc3o2)c1)c1ccc2c(c1)OCO2	none
CC(=O)c1sc(NC(=O)C2CC(=O)N(Cc3ccccc3)C2)nc1-c1ccccc1 (centres undefined)	none | Scp1 confirm inactive | MG interference inactive
Cc1ccccc1-c1ccc(=O)n(CC(=O)Nc2ccc(S(=O)(=O)N(C)C)cc2)n1	none
CCN1C(=NCc2ccco2)N[C@@H](c2cccc(C(F)(F)F)c2)C(C(=O)OC)=C1C	none
COc1ccc2nc(SCC(=O)NN)cc(C)c2c1	Scp1 inh 87 | Scp1 confirm inactive | MG interference inactive
Cc1ccc(S(=O)(=O)Nc2cccc3c2O[C@H](CN(C)Cc2ccc(-c4ccccc4)cc2)[C@@H](C)CN([C@H](C)CO)C3=O)cc1	none
CC[C@]1(C(=O)OC)[C@H]2C(=O)N(Cc3ccccc3)C(=O)[C@H]2[C@H]2CN=C(SCC3CC3)N21	Scp1 inh 54 | Scp1 confirm inactive | MG interference inactive
CCOC(=O)C1CCN(C2CC(=O)N(c3ccc(OCC)cc3)C2=O)CC1 (centres undefined)	Scp1 inh 52 | Scp1 confirm inactive | MG interference inactive
COc1ccc(/C=C2\SC(=S)N(CCC(=O)Nc3ccc(C(=O)O)cc3)C2=O)cc1	STEP inh 95, Scp1 inh 87, LMPTP inh 90 | Scp1 confirm 69 | MG interference inactive | Scp1 DSF 21
Cc1ccc(CN2C(=O)c3ccccc3C2c2nnnn2-c2c(C)cccc2C)cc1 (centres undefined)	none (no result: HKDC1 inh, DNMT1 block, STEP inh, Scp1 inh)
O=C(CN1CCN(Cc2ccccc2)CC1)Nc1cccc(Cl)c1Cl	none (no result: HKDC1 inh, Scp1 inh)
CC(=O)N1CCCc2cc(S(=O)(=O)CCC(=O)N3CCN(c4cccc(C)c4)C(C)C3)ccc21 (centres undefined)	Scp1 inh 50 | Scp1 confirm inactive | MG interference inactive
C[C@H]1c2cccc(O)c2C(O)=C2C(=O)C3(O)C(O)=C(C(N)=O)C(=O)[C@@H](N(C)C)[C@@H]3[C@@H](O)[C@@H]21 (some centres undefined)	none
COc1ccc(Cc2c(-c3ccccc3)nc3ccc(Cl)cn23)c(C)c1	none (no result: HKDC1 inh, Scp1 inh)
CCCS(=O)(=O)NC(=O)C1(C)CCCN(C(=O)c2ccc3ccccc3c2)C1 (centres undefined)	none (no result: HKDC1 inh, Scp1 inh)
Cc1ccc2nc(Cl)c(/C=N/NC(=O)c3ccccc3O)cc2c1	Scp1 inh 72 | Scp1 confirm inactive | MG interference inactive
COc1ccc(CC2(CO)CCN(S(=O)(=O)c3c(C)nn(C)c3Cl)CC2)cc1	none
O=C(O)C1(S(=O)(=O)CCC(F)=C(F)F)CC1	Scp1 inh 98 | Scp1 confirm inactive | MG interference inactive
Cc1nn(C)c(Cl)c1S(=O)(=O)N1CCC(CO)(CCc2ccccc2)CC1	Scp1 inh 81 | Scp1 confirm inactive | MG interference inactive
CC1(c2cccc(Br)c2)NC(=O)N(CC(=O)Nc2ccc(F)cc2)C1=O (centres undefined)	none
N#CCCN(C(=O)COC(=O)Cc1ccc(Br)cc1)c1ccccc1	none
CCOc1cc(Br)c(Br)c(C=Nc2ccc(NC(C)=O)cc2)c1O	Scp1 inh 75 | Scp1 confirm 72 | MG interference inactive | Scp1 DSF inactive
O=C(Nc1ccc(F)cc1)C(c1cccc(F)c1)N1CCN(Cc2c(F)cccc2Cl)CC1 (centres undefined)	none (no result: HKDC1 inh, DNMT1 block, STEP inh, Scp1 inh)
C[C@H](CO)N1C[C@H](C)[C@@H](CN(C)S(=O)(=O)c2ccc(F)cc2)Oc2ccc(NC(=O)c3ccncc3)cc2C1=O	Scp1 inh 59 | Scp1 confirm inactive | MG interference inactive
O=c1c2ccccc2sn1-c1cccc(Cl)c1	none (no result: HKDC1 inh, Scp1 inh)
COc1ccc(NC(=O)N(C)C[C@H]2Oc3ccc(NC(=O)c4ccncc4)cc3C(=O)N([C@H](C)CO)C[C@@H]2C)cc1	Scp1 inh 84 | Scp1 confirm inactive | MG interference inactive
C=C(C)CN(CC)c1nc(N)c2c(N)nc3c(c2c1C#N)CC(=O)N3C12CC3CC(CC(C3)C1)C2	none
CSc1nc(N)nc2c1ncn2C1OC(CO)C(O)C1O (centres undefined)	none | Scp1 confirm inactive | MG interference inactive
CSc1cc(C)c(OCC(=O)Nc2c(C)nn(C)c2C)c(C)c1	none
CCN1C(=NCCOC)N[C@@H](c2cccc(C(F)(F)F)c2)C(C(=O)OC)=C1C	Scp1 inh 56 | Scp1 confirm inactive | MG interference inactive
O=C1NCCN1CCNS(=O)(=O)c1ccc2ccccc2c1	none | Scp1 confirm inactive | MG interference inactive
COc1ccc(NC(=O)N(C)C[C@H]2Oc3ccc(NC(=O)Nc4ccc(C(F)(F)F)cc4)cc3C(=O)N([C@H](C)CO)C[C@@H]2C)cc1	Scp1 inh 50 | Scp1 confirm inactive | MG interference inactive
COc1ccc(NS(=O)(=O)c2cccc(C(=O)NNC(=O)c3cccn3C)c2)cc1	Scp1 inh 63 | Scp1 confirm 65 | MG interference inactive | Scp1 DSF 6.8
Cn1nc(C2CC2)cc1NC(=O)C1(C)CCN1C(=O)c1ccccc1CCc1ccccc1 (centres undefined)	none (no result: HKDC1 inh, Scp1 inh)
CCOc1ccc(Cl)cc1-c1cc(C(=O)Nc2ccc(C(C)C)cc2)[nH]n1	none (no result: HKDC1 inh, Scp1 inh)
COc1ccc(NC(=O)COC(=O)c2ccc(S(=O)(=O)N3CC(C)CC(C)C3)cc2)cc1OC (centres undefined)	none (no result: HKDC1 inh, Scp1 inh)

From PubChem
